Experimental data as given in ChEMBL document CHEMBL1149778, “Synthesis of some novel 2,4-disubstituted thiazoles as possible antimicrobial agents” (2008).
≈ marks a conversion by molar mass, not a printed value.

Key:
[1] = system: Bacillus subtilis; test: Antibacterial activity against Bacillus subtilis assessed as zone of inhibition after 16 to 18 hrs by serial plate dilution method; assay type: functional
Outline: (§1)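 Agar well diffusion: 20 ml agar per dish seeded with bacterial suspension, excess decanted, dishes held 1 h at 37 °C. Wells punched, compounds in DMSO added at their MIC levels, DMSO wells as control. Zone of inhibition measured.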

[2] = system: Pseudomonas aeruginosa; test: Antibacterial activity against Pseudomonas aeruginosa ATTC 27853 assessed as zone of inhibition after 16 to 18 hrs by serial plate dilution method; assay type: functional, ATCC27853; outline: as §1
[3] = system: Trichophyton mentagrophytes; test: Antifungal activity against Trichophyton mentagrophytes by serial plate dilution method; assay type: functional
[4] = system: Talaromyces marneffei; test: Antifungal activity against Penicillium marneffei by serial plate dilution method; assay type: functional
[5] = system: Escherichia coli; test: Antibacterial activity against Escherichia coli ATTC 25922 assessed as zone of inhibition after 16 to 18 hrs by serial plate dilution method; assay type: functional, ATCC25922; outline: as §1
[6] = system: Staphylococcus aureus; test: Antibacterial activity against Staphylococcus aureus ATTC 25923 assessed as zone of inhibition after 16 to 18 hrs by serial plate dilution method; assay type: functional; outline: as §1
[7] = system: Talaromyces marneffei; test: Antifungal activity against Penicillium marneffei assessed as zone of inhibition by serial plate dilution method; assay type: functional
Outline: (§2)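 Sabouraud agar (peptone, D-glucose, agar; pH 5.7), 20 ml per dish, lawned with a saline spore suspension from a loopful of fungus. Excess decanted, plates dried 1 h at 37 °C. Wells punched and compounds in DMSO added, DMSO as control. Triplicate plates, 37 °C for 3-4 days; inhibition-zone diameter measured.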

[8] = system: Staphylococcus aureus; test: Antibacterial activity against Staphylococcus aureus ATTC 25923 after 16 to 18 hrs by serial plate dilution method; assay type: functional
Outline: (§3)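 MIC by broth serial dilution: compound serially diluted in Mueller-Hinton broth, tubes adjusted to […] with phosphate buffer. Standardized bacterial suspension inoculated, incubated 16-18 h at 37 °C. MIC read as the lowest concentration with no visible growth.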

[9] = system: Bacillus subtilis; test: Antibacterial activity against Bacillus subtilis after 16 to 18 hrs by serial plate dilution method; assay type: functional; outline: as §3
[10] = system: Aspergillus flavus; test: Antifungal activity against Aspergillus flavus NCIM No.524 by serial plate dilution method; assay type: functional
[11] = system: Escherichia coli; test: Antibacterial activity against Escherichia coli ATTC 25922 after 16 to 18 hrs by serial plate dilution method; assay type: functional; conditions: ATCC25922; outline: as §3
[12] = system: Aspergillus fumigatus; test: Antifungal activity against Aspergillus fumigatus NCIM No.902 by serial plate dilution method; assay type: functional
[13] = system: Pseudomonas aeruginosa; test: Antibacterial activity against Pseudomonas aeruginosa ATTC 27853 after 16 to 18 hrs by serial plate dilution method; assay type: functional; conditions: ATCC27853; outline: as §3
[14] = system: Aspergillus flavus; test: Antifungal activity against Aspergillus flavus NCIM No.524 assessed as zone of inhibition by serial plate dilution method; assay type: functional; outline: as §2
[15] = system: Aspergillus fumigatus; test: Antifungal activity against Aspergillus fumigatus NCIM No.902 assessed as zone of inhibition by serial plate dilution method; assay type: functional; outline: as §2
[16] = system: Trichophyton mentagrophytes; test: Antifungal activity against Trichophyton mentagrophytes assessed as zone of inhibition by serial plate dilution method; assay type: functional; outline: as §2

MIC [3] | MIC [4] | MIC [8] | MIC [9] | MIC [10] | MIC [11] | MIC [12] | MIC [13] | SMILES | inhibition zone (IZ) [1] | inhibition zone (IZ) [2] | inhibition zone (IZ) [5] | inhibition zone (IZ) [6] | inhibition zone (IZ) [7] | inhibition zone (IZ) [14] | inhibition zone (IZ) [15] | inhibition zone (IZ) [16]
6.25 µg/mL (≈ 14.6 µM) | 25 µg/mL (≈ 58.3 µM) | 6.25 µg/mL (≈ 14.6 µM) | 6.25 µg/mL (≈ 14.6 µM) | 25 µg/mL (≈ 58.3 µM) | 6.25 µg/mL (≈ 14.6 µM) | 6.25 µg/mL (≈ 14.6 µM) | 6.25 µg/mL (≈ 14.6 µM) | CSc1ccc(-c2csc(N/N=C/c3cc(Cl)cc(Cl)c3Cl)n2)cc1 | 16 mm | 16 mm | 16 mm | 16 mm | <10 mm | <10 mm | 16 mm | 16 mm
6.25 µg/mL (≈ 16.3 µM) | 6.25 µg/mL (≈ 16.3 µM) | 25 µg/mL (≈ 65.2 µM) | 12.5 µg/mL (≈ 32.6 µM) | 6.25 µg/mL (≈ 16.3 µM) | 12.5 µg/mL (≈ 32.6 µM) | 6.25 µg/mL (≈ 16.3 µM) | 12.5 µg/mL (≈ 32.6 µM) | Clc1cc(Cl)c(Cl)c(/C=N/Nc2nc(-c3cccnc3)cs2)c1 | 10 mm | 11 mm | 11 mm | <10 mm | 16 mm | 16 mm | 16 mm | 16 mm
25 µg/mL (≈ 62.5 µM) | 6.25 µg/mL (≈ 15.6 µM) | 6.25 µg/mL (≈ 15.6 µM) | 6.25 µg/mL (≈ 15.6 µM) | 6.25 µg/mL (≈ 15.6 µM) | 6.25 µg/mL (≈ 15.6 µM) | 25 µg/mL (≈ 62.5 µM) | 6.25 µg/mL (≈ 15.6 µM) | NC(=O)c1cc(-c2csc(-c3cc(Cl)cc(Cl)c3Cl)n2)ccc1O | 16 mm | 16 mm | 16 mm | 16 mm | 16 mm | 16 mm | <10 mm | <10 mm
6.25 µg/mL (≈ 15 µM) | 6.25 µg/mL (≈ 15 µM) | 12.5 µg/mL (≈ 30 µM) | 12.5 µg/mL (≈ 30 µM) | 6.25 µg/mL (≈ 15 µM) | 25 µg/mL (≈ 60 µM) | 6.25 µg/mL (≈ 15 µM) | 12.5 µg/mL (≈ 30 µM) | Clc1cc(Cl)c(Cl)c(-c2nc(-c3ccc(-c4ccccc4)cc3)cs2)c1 | 11 mm | 11 mm | <10 mm | 11 mm | 16 mm | 16 mm | 16 mm | 16 mm
